Reference: ChEMBL document CHEMBL1926577, “Novel 1,3,4-heterodiazole analogues: synthesis and in-vitro antitumor activity” (2012)

Key:
Assay type in all cases: functional
[1] = test system: BT-549; test: Growth inhibition of human BT549 cells at 10 uM after 48 hrs by coulter counter method; details: BT-549, 48 h, read-out: GI
Outline: (§1)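 NCI 60-cell-line panel, single dose. Compound dissolved first in DMSO, then diluted in phosphate-buffered saline so that every final dilution held under 1% DMSO. Duplicate wells received cells at 6 × 10⁴ cells/ml. Controls held PBS/DMSO at the same dilution. Plates were incubated 48 h at 37 °C under 5% CO₂. Cells were then diluted 10-fold in saline and counted on a Coulter counter, with counts corrected for the dilution. Results are given as percent growth inhibition.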

[2] = test system: CAKI-1; test: Growth inhibition of human Caki1 cells at 10 uM after 48 hrs by coulter counter method; details: CAKI-1, 48 h, read-out: GI; outline: as §1
[3] = test system: SR; test: Growth inhibition of human SR cells at 10 uM after 48 hrs by coulter counter method; details: read-out: GI; outline: as §1
[4] = test system: IGROV-1; test: Growth inhibition of human IGROV1 cells at 10 uM after 48 hrs by coulter counter method; details: IGROV-1, 48 h, read-out: GI; outline: as §1
[5] = test system: NCI-H522; test: Growth inhibition of human NCI-H522 cells at 10 uM after 48 hrs by coulter counter method; details: NCI-H522, 48 h, read-out: GI; outline: as §1
[6] = test system: K562; test: Growth inhibition of human K562 cells at 10 uM after 48 hrs by coulter counter method; details: K562, 48 h, read-out: GI; outline: as §1
[7] = test system: SK-MEL-5; test: Growth inhibition of human SK-MEL-5 cells at 10 uM after 48 hrs by coulter counter method; details: SK-MEL-5, 48 h, read-out: GI; outline: as §1
[8] = test system: A549; test: Growth inhibition of human A549 cells at 10 uM after 48 hrs by coulter counter method; details: A549, 48 h, read-out: GI; outline: as §1
[9] = test system: SF-268; test: Growth inhibition of human SF268 cells at 10 uM after 48 hrs by coulter counter method; details: SF-268, 48 h, read-out: GI; outline: as §1
[10] = test system: Malme-3M; test: Growth inhibition of human MALME-3M cells at 10 uM after 48 hrs by coulter counter method; details: read-out: GI; outline: as §1
[11] = test system: UO-31; test: Growth inhibition of human UO31 cells at 10 uM after 48 hrs by coulter counter method; details: UO-31, 48 h, read-out: GI; outline: as §1
[12] = test system: CCRF-CEM; test: Growth inhibition of human CCRF-CEM cells at 10 uM after 48 hrs by coulter counter method; details: read-out: GI; outline: as §1
[13] = test system: NCI-H226; test: Growth inhibition of human NCI-H226 cells at 10 uM after 48 hrs by coulter counter method; details: NCI-H226, 48 h, read-out: GI; outline: as §1
[14] = test system: SNB-19; test: Growth inhibition of human SNB19 cells at 10 uM after 48 hrs by coulter counter method; details: SNB-19, 48 h, read-out: GI; outline: as §1
[15] = test system: PC-3; test: Growth inhibition of human PC3 cells at 10 uM after 48 hrs by coulter counter method; details: PC-3, 48 h, read-out: GI; outline: as §1
[16] = test system: LOX IMVI; test: Growth inhibition of human LOXIMVI cells at 10 uM after 48 hrs by coulter counter method; details: read-out: GI; outline: as §1
[17] = test system: MDA-MB-468; test: Growth inhibition of human MDA-MB-468 cells at 10 uM after 48 hrs by coulter counter method; details: MDA-MB-468, 48 h, read-out: GI; outline: as §1
[18] = test system: A498; test: Growth inhibition of human A498 cells at 10 uM after 48 hrs by coulter counter method; details: A498, 48 h, read-out: GI; outline: as §1
[19] = test system: ACHN; test: Growth inhibition of human ACHN cells at 10 uM after 48 hrs by coulter counter method; details: read-out: GI; outline: as §1
[20] = test system: M14; test: Growth inhibition of human M14 cells at 10 uM after 48 hrs by coulter counter method; details: M14, 48 h, read-out: GI; outline: as §1
[21] = test system: HCT-116; test: Growth inhibition of human HCT116 cells at 10 uM after 48 hrs by coulter counter method; details: HCT-116, 48 h, read-out: GI; outline: as §1
[22] = test system: KM12; test: Growth inhibition of human KM12 cells at 10 uM after 48 hrs by coulter counter method; details: KM12, 48 h, read-out: GI; outline: as §1
[23] = test system: EKVX; test: Growth inhibition of human EKVX cells at 10 uM after 48 hrs by coulter counter method; details: read-out: GI; outline: as §1
[24] = test system: RPMI-8226; test: Growth inhibition of human RPMI8226 cells at 10 uM after 48 hrs by coulter counter method; details: RPMI-8226, 48 h, read-out: GI; outline: as §1
[25] = test system: OVCAR-8; test: Growth inhibition of human OVCAR8 cells at 10 uM after 48 hrs by coulter counter method; details: OVCAR-8, 48 h, read-out: GI; outline: as §1
[26] = test system: 786-0; test: Growth inhibition of human 786-0 cells at 10 uM after 48 hrs by coulter counter method; details: 786-0, 48 h, read-out: GI; outline: as §1
[27] = test system: MOLT-4; test: Growth inhibition of human MOLT4 cells at 10 uM after 48 hrs by coulter counter method; details: MOLT-4, 48 h, read-out: GI; outline: as §1
[28] = test system: SN12C; test: Growth inhibition of human SN12C cells at 10 uM after 48 hrs by coulter counter method; details: read-out: GI; outline: as §1
[29] = test system: MCF7; test: Growth inhibition of human MCF7 cells at 10 uM after 48 hrs by coulter counter method; details: MCF7, 48 h, read-out: GI; outline: as §1
[30] = test system: NCI-H322M; test: Growth inhibition of human NCI-H322M cells at 10 uM after 48 hrs by coulter counter method; details: read-out: GI; outline: as §1
[31] = test system: UACC-62; test: Growth inhibition of human UACC62 cells at 10 uM after 48 hrs by coulter counter method; details: UACC-62, 48 h, read-out: GI; outline: as §1
[32] = test system: MDA-MB-435; test: Growth inhibition of human MDA-MB-435 cells at 10 uM after 48 hrs by coulter counter method; details: MDA-MB-435, 48 h, read-out: GI; outline: as §1
[33] = test system: HL-60(TB); test: Growth inhibition of human HL-60(TB) cells at 10 uM after 48 hrs by coulter counter method; details: HL-60, 48 h, read-out: GI
Outline: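 Single-dose screen on the NCI 60-line panel (leukemia subpanel). Compound is dissolved in DMSO and diluted in PBS, with final DMSO below 1%. Duplicate wells hold 6 × 10⁴ cells/ml at 37 °C, 5% CO₂, for 48 h. Cells are counted by Coulter counter after 10-fold saline dilution. Read-out is percent growth versus PBS/DMSO controls, expressed as % growth inhibition.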

[34] = test system: T47D; test: Growth inhibition of human T47D cells at 10 uM after 48 hrs by coulter counter method; details: read-out: GI; outline: as §1
[35] = test system: TK-10; test: Growth inhibition of human TK10 cells at 10 uM after 48 hrs by coulter counter method; details: TK-10, 48 h, read-out: GI; outline: as §1
[36] = test system: SNB-75; test: Growth inhibition of human SNB75 cells at 10 uM after 48 hrs by coulter counter method; details: SNB-75, 48 h, read-out: GI; outline: as §1
[37] = test system: SF-295; test: Growth inhibition of human SF295 cells at 10 uM after 48 hrs by coulter counter method; details: SF-295, 48 h, read-out: GI; outline: as §1
[38] = test system: HT-29; test: Growth inhibition of human HT-29 cells at 10 uM after 48 hrs by coulter counter method; details: HT-29, 48 h, read-out: GI; outline: as §1
[39] = test system: SK-MEL-2; test: Growth inhibition of human SK-MEL-2 cells at 10 uM after 48 hrs by coulter counter method; details: SK-MEL-2, 48 h, read-out: GI; outline: as §1
[40] = test system: HCT-15; test: Growth inhibition of human HCT15 cells at 10 uM after 48 hrs by coulter counter method; details: HCT-15, 48 h, read-out: GI; outline: as §1
[41] = test system: NCI-H23; test: Growth inhibition of human NCI-H23 cells at 10 uM after 48 hrs by coulter counter method; details: NCI-H23, 48 h, read-out: GI; outline: as §1
[42] = test system: SK-MEL-28; test: Growth inhibition of human SK-MEL-28 cells at 10 uM after 48 hrs by coulter counter method; details: SK-MEL-28, 48 h, read-out: GI; outline: as §1
[43] = test system: UACC-257; test: Growth inhibition of human UACC257 cells at 10 uM after 48 hrs by coulter counter method; details: UACC-257, 48 h, read-out: GI; outline: as §1
[44] = test system: NCI/ADR-RES; test: Growth inhibition of human NCI/ADR-RES cells at 10 uM after 48 hrs by coulter counter method; details: read-out: GI; outline: as §1
[45] = test system: U-251; test: Growth inhibition of human U251 cells at 10 uM after 48 hrs by coulter counter method; details: U-251, 48 h, read-out: GI; outline: as §1

Measured: inhibition of growth at 10 µM

NC1=CC(N)=NC2OC(c3ccc(Cl)cc3)=NN12 (stereo not given)
20.5%: [2]
16.3%: [15]
10.3%: [39]
14%: [5]
< 10%: [1] | [3] | [4] | [6] | [7] | [8] | [9] | [10] | [12] | [13] | [14] | [16] | [17] | [18] | [19] | [20] | [21] | [22] | [23] | [24] | [25] | [26] | [27] | [28] | [29] | [30] | [31] | [32] | [33] | [34] | [35] | [36] | [37] | [38] | [40] | [41] | [42] | [43] | [44] | [45]
23.8%: [11]
